Screens (PubChem)
Sampled rows, rich in hits. Any-hit rate of the full collection: about 4.1%.
RGS4 block: inhibitors of human RGS4 | P49798 | HEK293 M3R/RGS4 inducible, Fluo-4 calcium flux; hits give high values; triggered by carbachol at its EC20 | B-score at 10 µM | hit rate 0.45% among 310,000;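 active = B-score, a plate-corrected calcium signal, over three deviations above library mean, with baseline fluorescence within five deviations of library mean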;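 also: RGS4 expression induced by doxycycline in cells with stable M3 receptor; B-score is computed from the integrated fluorescence ratio over baseline after carbachol; higher B-score means a larger calcium signal and so more RGS4 inhibition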
Target sequence (P49798 whole entry, looked up): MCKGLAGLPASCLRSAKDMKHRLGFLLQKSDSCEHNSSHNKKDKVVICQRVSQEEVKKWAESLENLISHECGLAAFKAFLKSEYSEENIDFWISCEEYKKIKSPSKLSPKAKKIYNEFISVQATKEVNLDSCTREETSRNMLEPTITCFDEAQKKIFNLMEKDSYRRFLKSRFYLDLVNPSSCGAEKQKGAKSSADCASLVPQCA
MrgX1 allo act: human MrgX1 positive allosteric modulation, primary screen | Q96LB2 | MrgX1-HEK293, Fluo-4 calcium flux, FDSS; hits give high values | B-score at 10 µM | hit rate 0.63% among 310,000;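 active = plate-corrected calcium response at least 3 library SD above typical, normal starting fluorescence, not activating the receptor alone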;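 also: compound read alongside a low EC10 to EC30 dose of BAM8-22 agonist; peak minus trough fluorescence over baseline measured at the second addition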
MrgX1 agonist: agonists of human MrgX1 receptor | Q96LB2 | MrgX1-HEK293 cells, Fluo-4 calcium fluorescence, agonist mode; hits give high values | B-score at 10 µM | hit rate 0.44% among 310,000 | AID 588627;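 active = calcium response B-score plate-corrected fluorescence ratio at least 3 library SD, with starting fluorescence B-score inside 5 SD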
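times = overnight plating, then 30 min 37 °C plus 30 min room-temperature dye loading | assay system = stable human MrgX1 HEK293 cell line | input = fifteen thousand cells per well | signal = kinetic calcium dye fluorescence, Fluo-4 NW | dosing = compound delivered in addition one of three | read-out = B-scored fluorescence response ratio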
MrgX1 antag: human MrgX1 receptor antagonism, primary screen; Q96LB2; MRGX1-HEK293 calcium flux, Fluo-4, BAM8-22 antagonism; hits give low values; B-score at 10 µM; hit rate 1.3% among 310,000; AID 588676;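 active = calcium-response B-score plate-corrected more than 3 library SD below zero, starting fluorescence within 5 deviations, no agonist response on first addition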;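 also: peak minus trough fluorescence over baseline after final BAM8-22 challenge near maximal dose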
Kir21 block: blocks the mouse Kir2.1 inward-rectifier potassium channel. HEK293-Kir2.1, FluxOR thallium flux fluorescence; hits give low values. B-score at 10 µM. hit rate 0.85% among 310,000;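 active = fluorescence ratio B-score at or below minus 3 SD of library scores, with starting-brightness B-score within 2 SD, cut at about -4.2 in these data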;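 also: channel flux triggered by added potassium and thallium sulfate stimulus; B-score of peak minus minimum fluorescence over baseline after thallium stimulus; more negative B-score means stronger Kir2.1 block with less thallium influx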
Target sequence (P35561 whole entry, looked up): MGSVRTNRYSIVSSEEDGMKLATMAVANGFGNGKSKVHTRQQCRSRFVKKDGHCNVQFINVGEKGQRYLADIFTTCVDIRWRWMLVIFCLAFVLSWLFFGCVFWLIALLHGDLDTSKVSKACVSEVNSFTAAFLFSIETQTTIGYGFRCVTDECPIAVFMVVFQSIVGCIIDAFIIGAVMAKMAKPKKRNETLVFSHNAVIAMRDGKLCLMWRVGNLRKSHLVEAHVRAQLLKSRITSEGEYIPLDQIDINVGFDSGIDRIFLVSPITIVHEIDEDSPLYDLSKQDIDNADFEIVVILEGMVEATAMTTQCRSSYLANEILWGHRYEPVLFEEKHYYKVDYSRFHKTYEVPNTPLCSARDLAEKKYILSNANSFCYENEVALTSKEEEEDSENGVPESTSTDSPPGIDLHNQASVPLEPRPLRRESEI
RGS4 act: potentiators or activators of RGS4 | HEK293 M3R/inducible RGS4, carbachol calcium flux Fluo4; hits give low values | B-score at 10 µM | hit rate 0.92% among 310,000;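 active = B-score of the integrated calcium signal more than 4 SD below the library mean, with starting fluorescence not abnormally high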;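 also: negative B-score means reduced calcium response which marks RGS4 activation or potentiation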
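Detection: kinetic calcium fluorescence imaging with Fluo4-AM dye, 2 µM / Material: HEK293 cells with stable M3R and inducible RGS4 / Schedule: recording 10 s baseline at 1 Hz, 100 s post-agonist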
Starred values were filed as active, the others as inactive; i = inactive; · = not tested or not shown.

SMILES | RGS4 block | MrgX1 allo act | MrgX1 agonist | MrgX1 antag | Kir21 block | RGS4 act
CC(Sc1nncn1C)C(=O)Nc1nnc(C(C)C)s1 (centres undefined) | i | i | i | i | 0.38 | i
COc1ccc(C(=O)N2N=C(c3ccccc3)CC2(O)C(F)(F)F)cc1 (centres undefined) | i | · | · | · | -0.03 | i
CC1CCCCN1C(=O)c1c([N+](=O)[O-])cnn1C (centres undefined) | i | i | i | -9.18* | 0.04 | i
CC(=O)N1c2ccc3ccccc3c2C(C)CC12CCCCC2 (centres undefined) | i | i | i | i | -0.91 | i
COc1ccc(C(=O)NC(=S)NNC(=O)c2cccc(C)c2)cc1 | i | i | 102* | i | 1.68 | -8.39*
COc1cc(OC)cc(C(=O)N2CCCC(Nc3ccc(F)cc3)C2)c1 (centres undefined) | i | i | i | i | 0.42 | i
Cc1cc(C(=O)NNC(=O)c2cccs2)nn1C(C)(C)C | i | i | i | -7.15* | -1.31 | i
C/C(CC(=O)NCc1ccc(Cl)cc1)=N\NC(=O)Cc1ccccc1 | i | i | i | i | -0.23 | i
Cc1ccc2cc(C=O)c(Cl)nc2c1 | i | 7.34* | i | i | 0.58 | i
COCCN=C1NN=C(c2ccc(NC(C)=O)cc2)CS1 | i | i | i | i | -0.34 | i
Cc1nnc(SCc2ccccc2F)n1NCc1cccs1 | i | i | i | i | -4.24* | i
Oc1oc(-c2ccccc2)nc1C=Nc1cccc2ccccc12 | i | i | i | i | -1.06 | -7.15*
Cc1ccc(C)c(S(=O)(=O)N2CCN(C(=O)Cc3ccc(S(=O)(=O)N4CCOCC4)s3)CC2)c1 | i | i | i | i | -0.43 | i
CN(C)c1ccc(/C=C/c2cc[n+](C)cc2)cc1 | i | i | 36.6* | i | -4.6 | i
CN(C)S(=O)(=O)c1cc(NC(=O)CN2CCCc3ccccc32)ccc1Cl | i | i | i | i | -0.71 | i
CCCCC(=O)N/N=C(\C)c1cccc(NC(=O)C2CC2)c1 | i | i | i | -5.59* | -1.22 | i
CCCN(CCC)C1=N/C(=C\c2ccco2)C(=O)N1c1ccccc1 | i | 6.89* | i | i | -2.13 | i
COc1ccc(/C=C2\SC(=O)N(CCNC(=O)Cc3coc4cc(C)ccc34)C2=O)cc1OC | i | i | i | i | -0.43 | -8.49*
COc1ccc(OC)c(S(=O)(=O)NCc2cn3c(C)csc3n2)c1 | i | i | i | i | 0.56 | i
COC(=O)c1[nH]c2ccc(Cl)cc2c1NC(=O)CN1CCc2cc(OC)c(OC)cc2C1 | i | i | i | i | -0.04 | i
COc1cc(C(=O)NCCC(=O)NC2CCCc3ccccc32)cc(OC)c1OC (centres undefined) | i | i | i | i | 2.05 | i
COc1ccccc1NC(=S)NNC(=O)c1ccncc1 | i | i | 28.1* | i | 1.77 | i
CCN1CCN(C(=O)CN2C(=O)c3cccc4cccc2c34)CC1 | i | i | i | i | -0.43 | i
CCOC(=O)c1cnc2c(OC)cccc2c1N1CCN(c2ccccc2OC)CC1 | i | i | i | i | 0.56 | i
NC(N)=N/N=C/c1ccc(OCc2ccccc2Cl)cc1 | i | i | i | i | -4 | -10.3*
SMILES | RGS4 block | MrgX1 allo act | MrgX1 agonist | MrgX1 antag | Kir21 block | RGS4 act
OCCN1CCN(CC#CCC(c2ccccc2)c2ccccc2)CC1 | i | i | i | i | -5.67* | i
COc1ccc(C(=O)N(CN2CCCC2=O)c2ccc(C)cc2)cc1 | i | i | i | i | 0.01 | i
O=C(c1ccco1)N1CCN(C(=O)N2CCCCC2)CC1 | i | i | i | i | 2.03 | i
Cc1[nH]n(-c2ccccc2)c(=O)c1C(C[N+](=O)[O-])c1ccccc1Cl (centres undefined) | i | i | 45.7* | i | 0.02 | i
CCCN(CC1CC1)C(=O)COC(=O)c1ccc(CNS(=O)(=O)c2ccc(F)c(Cl)c2)cc1 | i | i | i | -4.86* | -0.07 | i
COc1ccc(CC(=O)N(Cc2ccccc2)C(C)C)cc1 | i | i | i | i | -4.27* | i
Cc1ccc2nc(NCc3ccccc3)c(C#N)cc2c1 | i | i | i | i | 0.02 | i
CC(C)=CCc1c2c(c3occ(-c4ccc(O)cc4)c(=O)c3c1O)C=CC(C)(C)O2 | i | i | i | i | -1.42 | i
COc1ccc(/C(=N\Nc2ccccc2C(=O)O)c2ccccc2)cc1 | i | i | i | i | -0.86 | i
O=C(NNc1nc2c(F)cccc2s1)c1ccccc1 | i | i | i | i | -0.08 | i
CN1CCN(c2cc(N3CCc4ccccc4C3)c(F)cc2[N+](=O)[O-])CC1 | i | i | i | i | -4.73* | i
O=C(O)CCC(NC(=O)C1CCCN1C(=O)OCc1ccccc1)C(=O)O (centres undefined) | i | i | i | -6.39* | 1.97 | i
CCCCc1nc2ccccc2c(N)c1CCC (tested in a mixture with another compound) | i | i | i | i | -8.29* | i
O=C(Oc1cccc2cccnc12)c1ccc2c(c1)OCCO2 | i | i | i | i | -2.05 | i
O=C(O)CCC1c2cc3c4cc2OC2Oc5cc6c(cc51)C(CCC(=O)O)c1cc5c7cc1OC(O6)c1cc6cc(c1)Oc1cc(cc(C(=O)O)c1)Oc1cc8cc(c1)C(Oc1cc(c(cc1C5CCC(=O)O)C3CCC(=O)O)OC(O4)c1cc(cc(c1)Oc1cc(cc(C(=O)O)c1)O8)Oc1cc(cc(C(=O)O)c1)Oc1cc(cc2c1)Oc1cc(cc(C(=O)O)c1)O6)O7 (centres undefined) | i | i | 29.3* | i | 0.01 | i
COc1ccc(/C=c2\sc3nc(=O)c(C)nn3c2=O)c(OC)c1 | i | i | 27.1* | i | -2.35 | i
CCCOc1ccc2nc(C)c(CCC)c(SC(=N)N)c2c1 | i | i | i | i | 0.32 | i
